# The full list was thinned out, with hits kept by preference.
# UPR XBP1 act: adaptive UPR (XBP1) activation; CHO-XBP1 luciferase reporter, IRE1-XBP1 UPR activation, luminescence; percent of tunicamycin response, DMSO as zero; activation, % at 20 µM; 0.33% of 330,000 active;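 active = versus positive control, 20 µM dose yields 30% or more activation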
#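 incubation = overnight seeding at 37 °C, 6 h compound treatment at 37 °C | assay system = CHO-XBP1 cells stably carrying IRE1-XBP1-driven luciferase reporter | input = 1000 cells per well | detection = luciferase luminescence | dosing = single point, 20 µM final compound, 1% DMSO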
# p-CIP stab down: compounds decreasing mouse p/CIP protein stability. F442A p/CIP-EGFP cells, EGFP fluorescence, 16 h. decrease of EGFP signal, % at 10 µM. 0.01% of 290,000 active;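 active = EGFP signal decrease of at least 30% at 10 µM or well 3 SD below plate mean, unless failing retest; inactive = the rest, including hits failing retest or dose response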
# Target sequence (Q05BA5 1-1403): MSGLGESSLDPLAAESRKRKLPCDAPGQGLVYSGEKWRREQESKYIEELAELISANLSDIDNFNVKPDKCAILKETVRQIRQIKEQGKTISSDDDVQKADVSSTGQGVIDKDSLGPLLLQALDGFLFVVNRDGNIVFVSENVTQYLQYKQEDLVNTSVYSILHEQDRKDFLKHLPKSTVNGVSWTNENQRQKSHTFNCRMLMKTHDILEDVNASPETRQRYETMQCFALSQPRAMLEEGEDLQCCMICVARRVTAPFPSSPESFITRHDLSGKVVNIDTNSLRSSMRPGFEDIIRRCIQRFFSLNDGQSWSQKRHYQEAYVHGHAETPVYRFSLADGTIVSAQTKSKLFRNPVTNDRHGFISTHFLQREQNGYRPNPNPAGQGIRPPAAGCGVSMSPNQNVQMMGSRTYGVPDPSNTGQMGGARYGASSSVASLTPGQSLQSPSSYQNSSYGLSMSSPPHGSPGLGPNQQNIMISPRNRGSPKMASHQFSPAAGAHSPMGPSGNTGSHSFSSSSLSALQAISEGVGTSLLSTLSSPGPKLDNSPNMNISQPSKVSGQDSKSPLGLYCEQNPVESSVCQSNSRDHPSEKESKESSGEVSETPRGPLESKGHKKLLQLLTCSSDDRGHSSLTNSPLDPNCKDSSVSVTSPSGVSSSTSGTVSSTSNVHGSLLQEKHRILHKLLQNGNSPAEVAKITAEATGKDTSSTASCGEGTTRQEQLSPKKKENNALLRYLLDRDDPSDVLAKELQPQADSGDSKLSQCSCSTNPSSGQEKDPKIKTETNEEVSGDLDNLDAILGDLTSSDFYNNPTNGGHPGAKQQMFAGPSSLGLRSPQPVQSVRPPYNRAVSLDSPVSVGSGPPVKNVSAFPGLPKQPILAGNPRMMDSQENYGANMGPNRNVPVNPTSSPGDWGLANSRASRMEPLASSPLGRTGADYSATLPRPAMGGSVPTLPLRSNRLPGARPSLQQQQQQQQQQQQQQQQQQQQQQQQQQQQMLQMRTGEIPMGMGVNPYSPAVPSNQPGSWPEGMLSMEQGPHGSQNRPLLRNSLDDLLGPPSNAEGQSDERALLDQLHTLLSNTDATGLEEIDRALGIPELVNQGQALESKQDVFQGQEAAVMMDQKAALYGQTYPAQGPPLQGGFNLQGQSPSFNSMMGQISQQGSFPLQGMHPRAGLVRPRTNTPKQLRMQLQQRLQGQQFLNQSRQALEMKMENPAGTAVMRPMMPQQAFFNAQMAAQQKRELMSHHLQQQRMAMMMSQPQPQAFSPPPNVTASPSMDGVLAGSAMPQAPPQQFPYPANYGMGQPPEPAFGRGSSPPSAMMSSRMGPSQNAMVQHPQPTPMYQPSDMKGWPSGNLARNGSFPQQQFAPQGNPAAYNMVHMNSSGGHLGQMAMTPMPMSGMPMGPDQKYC
# B2AR ag: activates human beta-2 adrenergic receptor causing internalization | 0.43% of 340,000 active | P07550 | Am2.2-beta2AR cells, FAP receptor internalization, flow cytometry | response, % (concentration not given with the values);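 active = response above a set limit, near 3 SD of response in nonfluorescent compounds, cut at about 42% in these data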
# CHOP inh: blocks CHOP induction under ER stress | CHO-K1 CHOP-promoter luciferase, tunicamycin-induced, 15-18 h | inhibition, % at 10 µM | 3.8% of 220,000 active;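 active = compounds that reduced the stress-induced luciferase reporter signal by more than about 70% of percent inhibition, limit read from the data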
# CHOP UPR activ: activators of apoptotic arm of unfolded protein response (CHOP); CHO-CHOP luciferase reporter, UPR activation, luminescence; percent of tunicamycin response over DMSO baseline; activation, % at 10 µM; 0.34% of 330,000 active; AID 449763;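 active = at 10 µM dose, activation of 40% or more, normalized to positive control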
#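 Test system: CHO-CHOP cells, stable luciferase reporter of PERK-eIF2a-CHOP signalling | Quantity: 500 CHO-CHOP cells per well | Buffer or medium: F12 plus 10% serum | Compound dosing: 10 µM single point, 0.5% DMSO | Schedule: 6 h compound treatment, 37 °C | Signal: Luciferase luminescence | Control set: Tunicamycin high control, DMSO low control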
# Dynein transport: dynein cargo transport inhibition. 3617.4 mouse cells, GR-EGFP nuclear translocation imaging; test concentration mostly 20 µM; stimulated with dexamethasone, 1 µM; stronger effect = lower value. z-score, hits read low. 0.47% of 220,000 active;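 active = plate z-score of nuclear minus cytoplasmic receptor signal below a set negative limit, without overly bright fluorescence or cell loss, cut at about -3.5 in these data, passing the limit was not always enough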;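 also: z-score of nuclear minus cytoplasmic ring GR-EGFP intensity difference per well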
#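 Buffer or medium – tet-free medium with charcoal-stripped serum · Signal – automated 10x imaging of fixed Hoechst-stained cells · Also added – dexamethasone agonist, 1.0 µM final, for 30 min · Incubation – induction 48 h, compound 1 h, agonist 30 min · Read-out – GR-EGFP nuclear translocation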
# A number is an active result; 0 = inactive; - = no result shown.
SMILES,UPR XBP1 act,p-CIP stab down,B2AR ag,CHOP inh,CHOP UPR activ,Dynein transport
Cc1cc(NC(=O)CSCC(=O)N2CCN(c3ccccc3)CC2)no1,0,-,0,-,0,-
CC(c1ccccc1)C1C(C#N)=C(N)OC2=C1C(=O)CC(C)(C)C2 (stereo unspecified),0,0,0,0,0,0
O=C(N/N=C/c1cccc([N+](=O)[O-])c1)c1cc2ccccc2o1,0,0,0,95,0,0
O=C(NC(Cc1ccc(O)cc1)C(=O)O)c1ccc2c(c1)OCO2 (stereo unspecified),0,-,0,-,0,-
FC(F)(F)c1cnc(NNC(=S)Nc2ccc(Cl)cc2)c(Cl)c1,0,0,0,99,0,0
COc1cc(OC)cc(C(=O)OCc2cc3ccccc3[nH]c2=O)c1,0,0,0,84.5,0,0
CCOC(=O)N1CCC(N2CCCC(C(=O)c3ccc4cc(OC)ccc4c3)C2)CC1 (stereo unspecified),0,0,0,0,0,0
CCOc1ccc2nc(NC(=O)Nc3cccs3)sc2c1,0,0,0,0,0,0
COc1ccc(-n2cc(-c3ccccc3)c3c(N4CCOCC4)ncnc32)cc1,0,0,0,81,0,0
O=C(Nc1nnc(SCc2ccc(F)cc2)s1)c1ccc2ncsc2c1,-,0,0,73,-,0
Cc1cc2cc(C=O)c(Cl)nc2cc1C,0,0,48,0,0,0
C=CCN(CC=C)CCOc1cccc2ccccc12,0,0,0,75.5,0,0
CCOc1ccc(-c2nnn(CC(=O)NCc3ccc(F)cc3)n2)cc1OCC,0,0,0,81.0,0,0
COc1ccc(-n2c(C)nc3c(cnn3-c3ccc(C)cc3)c2=O)cc1,0,0,0,0,0,0
CCOC(=O)c1c(/N=C/N(C)C)sc(/C=N/Nc2ccccc2)c1-c1ccccc1,0,0,0,82.2,0,0
O=C(CCl)N=c1sccn1Cc1cccc2ccccc12,-,0,50,0,-,0
COc1ccc(CCNC(=O)C2CC(O)CN2S(=O)(=O)c2ccc(Cl)cc2)cc1OC (stereo unspecified),0,-,0,-,0,-
COCCCNC1=C(Cl)C(=O)c2ccccc2C1=O,0,0,0,0,0,0
COCCNC(=O)c1cc(-c2ccccn2)nc2ccc(S(=O)(=O)N3CCC(C)CC3)cc12,0,0,0,-,0,-
COc1ccc(OCCSc2nc(C)c(Cc3ccccc3)c(=O)[nH]2)cc1,0,0,0,0,0,0
Cc1ccc(C)c(S(=O)(=O)N2CCN(Cc3ccc(O)c4ncccc34)CC2)c1,0,0,0,76,0,0
COC(=O)c1sc2nc(N3CCCCC3)c3c(c2c1N)CCCC3,0,0,0,0,0,0
CC(=O)c1ccc(NC(=O)CSc2ccc3nnc(-c4ccccn4)n3n2)cc1,0,0,0,-,0,-
CC(C)n1c2ccccc2c2nc3ccccc3nc21,0,0,0,72.3,0,0
N#C/C(=C\c1ccc(N2CCOCC2)o1)c1nc2ccccc2[nH]1,0,0,0,0,0,0
SMILES,UPR XBP1 act,p-CIP stab down,B2AR ag,CHOP inh,CHOP UPR activ,Dynein transport
Cc1ccc(NC(=O)CSc2nnc(C)n2-c2ccccc2)cc1,0,0,0,0,0,0
O=C1NC(=O)C2(CCCCC2C2CCCCC2)N1 (stereo unspecified),-,-,0,-,-,-
COc1ccc2oc3cc(C)[n+]([O-])c(-c4ccc(Cl)cc4)c3c2c1,0,0,0,0,0,0
CCSc1ncc(/C=N/Nc2ccc([N+](=O)[O-])cc2)n1C,0,0,0,78,0,0
CCOc1ccc(NC(=S)NC(=O)c2c(Cl)c(C)nn2C)c([N+](=O)[O-])c1,0,0,0,72.6,0,0
COC(=O)c1cc(Cl)c(NC(=O)c2ccc(C(C)(C)C)cc2)cc1OC,0,0,0,89,0,0
N#Cc1cn(CCOc2ccccc2F)c2ccccc12,0,0,0,74,0,0
CCNc1nc(NCC)n2c(SCC(=O)c3ccccc3F)nnc2n1,0,0,0,0,0,0
O=C1CC(NS(=O)(=O)c2ccc([N+](=O)[O-])cc2)CN1c1cccc(F)c1 (stereo unspecified),0,-,0,-,0,-
CCOC(=O)c1ccc(NC(=O)Cn2ncc(Cl)c(Cl)c2=O)cc1,0,0,74,108,0,-4.2
COc1ccc(C=C2C=C(C(C)(C)C)C(=O)C(C(C)(C)C)=C2)cc1OC,0,0,76.1,-,0,-
O=C1CCN(C(=S)NCc2ccccc2)CC1,0,0,0,0,0,0
CC(=O)NS(=O)(=O)c1ccc(N=NN2CCCCCC2)cc1,0,0,0,0,0,0
Cc1nn2cnnc2c(C)c1Cc1ccc(Cl)cc1,0,0,0,-,0,-
O=C(Cn1ncc2c1-c1ccccc1OC2)N1CCN(Cc2ccc3c(c2)OCO3)CC1,0,0,0,77,0,0
CN1CCN(CC(=O)N2c3ccccc3C(C)(c3ccc(Cl)cc3)CC2(C)C)CC1 (stereo unspecified),0,0,0,0,0,0
O=C(O)c1cccc(S(=O)(=O)NCC2COc3ccccc3O2)c1 (stereo unspecified),0,-,0,-,0,-
C=CCN1C(=O)N/C(=C/c2ccc(N3CCOCC3)o2)C1=O,0,0,-,93.6,0,0
Cc1cc(Cl)cc(C)c1OCCOCCNCc1ccccc1,0,0,0,-,0,-
Cc1ccc(NS(=O)(=O)c2ccc(NC(=O)c3cccs3)cc2)cc1,0,0,0,77.3,0,0
O=C(NCCCN1CCOCC1)c1ccc(-n2nc(C(F)(F)F)cc2-c2cccs2)cc1,0,0,0,76,0,0
COc1ccc(CN=CC2=C(O)CNC2=O)cc1,0,0,0,0,0,0
COC(=O)Sc1nnc(-c2ccc(Br)cc2)o1,0,0,-,91,0,0
CC(Sc1nnc2ccccn12)C(N)=O (stereo unspecified),0,0,0,0,0,0
NS(=O)(=O)c1ccc(N2N=C(c3ccccc3)CC2c2ccccc2)cc1 (stereo unspecified),0,0,0,81,0,0
O=CN(CCNc1ccccc1)c1ccccc1,-,-,0,-,-,-
CCOC(=O)/C=c1/s/c(=C/c2ccc3cc(OC)ccc3c2)c(=O)n1CC(=O)NCc1ccc2c(c1)OCO2,-,-,0,-,-,-
C=CCn1cc(C(=O)NCCCOCC)c(=O)c2cc(S(=O)(=O)N(CC)CC)ccc21,0,0,0,0,0,0
Cn1nc(C(F)(F)F)c(-c2ccc(F)cc2)c1NC(=O)c1ccco1,0,0,0,0,0,0
